Laboratory results taken from ChEMBL document CHEMBL4229342, “Synthesis of novel proxyphylline derivatives with dual Anti-Candida albicans and anticancer activity” (Eur J Med Chem, 2018).

tested on: Candida albicans; assay: Growth inhibition of Candida albicans ATCC 90028 at 2 ug/ml incubated for 4 hrs at 35 degC by broth microdilution method relative to control; assay type: functional; conditions: ATCC 90028, 4 h, read-out: GI

SMILES	inhibition of growth at 2 µg/mL
COC(C(=O)OC(C)Cn1cnc2c1c(=O)n(C)c(=O)n2C)c1ccc2ccccc2c1 (centres undefined)	99.1%

tested on: Candida albicans; assay: Growth inhibition of Candida albicans ATCC 90028 at 0.0625 ug/ml incubated for 4 hrs at 35 degC by broth microdilution method relative to control; assay type: functional; conditions: ATCC 90028, 4 h, read-out: GI

SMILES	inhibition of growth at 0.0625 µg/mL
COC(C(=O)OC(C)Cn1cnc2c1c(=O)n(C)c(=O)n2C)c1ccc2ccccc2c1 (centres undefined)	99.1%

tested on: Candida albicans; assay: Growth inhibition of Candida albicans ATCC 90028 at 1 ug/ml incubated for 18 hrs at 35 degC by broth microdilution method relative to control; assay type: functional; conditions: ATCC 90028, 18 h, read-out: GI

SMILES	inhibition of growth at 1 µg/mL
COC(C(=O)OC(C)Cn1cnc2c1c(=O)n(C)c(=O)n2C)c1ccc2ccccc2c1 (centres undefined)	99.1%

tested on: Candida albicans; assay: Fungicidal activity against Candida albicans ATCC 90028 assessed as log reduction in cell viability at 16 ug/ml after 48 hrs at 35 degC; assay type: functional; conditions: not given
Outline: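 MFC assay on C. albicans ATCC 90028 following M27-A3, at the molar equivalent of 16 µg/mL. CFU of treated cells were compared with CFU of the untreated inoculum. Activity is given as lg R = lg CFU/mL control − lg CFU/mL treated, and lg R ≥3 was defined as fungicidal. Values are means of two independent experiments.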

SMILES	log(activity)
COC(C(=O)OC(C)Cn1cnc2c1c(=O)n(C)c(=O)n2C)c1ccc2ccccc2c1 (centres undefined)	0.4

tested on: MCF7; assay: Antiproliferative activity against human MCF7 cells assessed as cell viability at 200 uM after 72 hrs by MTT assay; assay type: functional; conditions: MCF7, 72 h, read-out: Activity
Outline: (§1)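 MTT viability assay in CCRF-CEM and MCF-7 cells after 72 h exposure at 25, 50, 100 and 200 µM. Results are relative to control cells without inhibitor in 0.5% DMSO. Done in triplicate; values are means ± SD of three independent experiments.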

SMILES	viability at 200 µM
COC(C(=O)OC(C)Cn1cnc2c1c(=O)n(C)c(=O)n2C)c1ccc2ccccc2c1 (centres undefined)	68.8%

tested on: Candida albicans; assay: Growth inhibition of Candida albicans ATCC 90028 at 2 ug/ml incubated for 18 hrs at 35 degC by broth microdilution method relative to control; assay type: functional; conditions: ATCC 90028, 18 h, read-out: GI

SMILES	inhibition of growth at 2 µg/mL
COC(C(=O)OC(C)Cn1cnc2c1c(=O)n(C)c(=O)n2C)c1ccc2ccccc2c1 (centres undefined)	99%

tested on: Candida albicans; assay: Growth inhibition of Candida albicans ATCC 90028 at 8 ug/ml incubated for 4 hrs at 35 degC by broth microdilution method relative to control; assay type: functional; conditions: ATCC 90028, 4 h, read-out: GI

SMILES	inhibition of growth at 8 µg/mL
COC(C(=O)OC(C)Cn1cnc2c1c(=O)n(C)c(=O)n2C)c1ccc2ccccc2c1 (centres undefined)	99%

tested on: Candida albicans; assay: Growth inhibition of Candida albicans ATCC 90028 at 4 ug/ml incubated for 18 hrs at 35 degC by broth microdilution method relative to control; assay type: functional; conditions: ATCC 90028, 18 h, read-out: GI

SMILES	inhibition of growth at 4 µg/mL
COC(C(=O)OC(C)Cn1cnc2c1c(=O)n(C)c(=O)n2C)c1ccc2ccccc2c1 (centres undefined)	99%

tested on: Candida albicans; assay: Growth inhibition of Candida albicans ATCC 90028 at 0.5 ug/ml incubated for 4 hrs at 35 degC by broth microdilution method relative to control; assay type: functional; conditions: ATCC 90028, 4 h, read-out: GI

SMILES	inhibition of growth at 0.5 µg/mL
COC(C(=O)OC(C)Cn1cnc2c1c(=O)n(C)c(=O)n2C)c1ccc2ccccc2c1 (centres undefined)	99.1%

tested on: MCF7; assay: Antiproliferative activity against human MCF7 cells assessed as cell viability at 100 uM after 72 hrs by MTT assay; assay type: functional; conditions: MCF7, 72 h, read-out: Activity; outline: as §1

SMILES	viability at 100 µM
COC(C(=O)OC(C)Cn1cnc2c1c(=O)n(C)c(=O)n2C)c1ccc2ccccc2c1 (centres undefined)	83.7%

tested on: CCRF-CEM; assay: Antiproliferative activity against human CCRF-CEM cells assessed as cell viability at 100 uM after 72 hrs by MTT assay; assay type: functional; conditions: read-out: Activity; outline: as §1

SMILES	viability at 100 µM
COC(C(=O)OC(C)Cn1cnc2c1c(=O)n(C)c(=O)n2C)c1ccc2ccccc2c1 (centres undefined)	27.6%

tested on: CCRF-CEM; assay: Antiproliferative activity against human CCRF-CEM cells assessed as cell viability at 200 uM after 72 hrs by MTT assay; assay type: functional; conditions: read-out: Activity; outline: as §1

SMILES	viability at 200 µM
COC(C(=O)OC(C)Cn1cnc2c1c(=O)n(C)c(=O)n2C)c1ccc2ccccc2c1 (centres undefined)	15%

tested on: Candida albicans; assay: Growth inhibition of Candida albicans ATCC 90028 at 0.0625 ug/ml incubated for 18 hrs at 35 degC by broth microdilution method relative to control; assay type: functional; conditions: ATCC 90028, 18 h, read-out: GI

SMILES	inhibition of growth at 0.0625 µg/mL
COC(C(=O)OC(C)Cn1cnc2c1c(=O)n(C)c(=O)n2C)c1ccc2ccccc2c1 (centres undefined)	99.1%

tested on: Candida albicans; assay: Growth inhibition of Candida albicans ATCC 90028 at 0.125 ug/ml incubated for 4 hrs at 35 degC by broth microdilution method relative to control; assay type: functional; conditions: ATCC 90028, 4 h, read-out: GI

SMILES	inhibition of growth at 0.125 µg/mL
COC(C(=O)OC(C)Cn1cnc2c1c(=O)n(C)c(=O)n2C)c1ccc2ccccc2c1 (centres undefined)	99%

tested on: CCRF-CEM; assay: Antiproliferative activity against human CCRF-CEM cells assessed as cell viability at 25 uM after 72 hrs by MTT assay; assay type: functional; conditions: read-out: Activity; outline: as §1

SMILES	viability at 25 µM
COC(C(=O)OC(C)Cn1cnc2c1c(=O)n(C)c(=O)n2C)c1ccc2ccccc2c1 (centres undefined)	84.7%

tested on: Candida albicans; assay: Growth inhibition of Candida albicans ATCC 90028 at 8 ug/ml incubated for 48 hrs at 35 degC by broth microdilution method relative to control; assay type: functional; conditions: ATCC 90028, 48 h, read-out: GI

SMILES	inhibition of growth at 8 µg/mL
COC(C(=O)OC(C)Cn1cnc2c1c(=O)n(C)c(=O)n2C)c1ccc2ccccc2c1 (centres undefined)	99%

tested on: Candida albicans; assay: Growth inhibition of Candida albicans ATCC 90028 at 16 ug/ml incubated for 48 hrs at 35 degC by broth microdilution method relative to control; assay type: functional; conditions: ATCC 90028, 48 h, read-out: GI

SMILES	inhibition of growth at 16 µg/mL
COC(C(=O)OC(C)Cn1cnc2c1c(=O)n(C)c(=O)n2C)c1ccc2ccccc2c1 (centres undefined)	99%

tested on: MCF7; assay: Antiproliferative activity against human MCF7 cells assessed as cell viability at 25 uM after 72 hrs by MTT assay; assay type: functional; conditions: MCF7, 72 h, read-out: Activity; outline: as §1

SMILES	viability at 25 µM
COC(C(=O)OC(C)Cn1cnc2c1c(=O)n(C)c(=O)n2C)c1ccc2ccccc2c1 (centres undefined)	93.5%

tested on: Candida albicans; assay: Growth inhibition of Candida albicans ATCC 90028 at 8 ug/ml incubated for 18 hrs at 35 degC by broth microdilution method relative to control; assay type: functional; conditions: ATCC 90028, 18 h, read-out: GI

SMILES	inhibition of growth at 8 µg/mL
COC(C(=O)OC(C)Cn1cnc2c1c(=O)n(C)c(=O)n2C)c1ccc2ccccc2c1 (centres undefined)	99%

tested on: Candida albicans; assay: Growth inhibition of Candida albicans ATCC 90028 at 0.125 ug/ml incubated for 18 hrs at 35 degC by broth microdilution method relative to control; assay type: functional; conditions: ATCC 90028, 18 h, read-out: GI

SMILES	inhibition of growth at 0.125 µg/mL
COC(C(=O)OC(C)Cn1cnc2c1c(=O)n(C)c(=O)n2C)c1ccc2ccccc2c1 (centres undefined)	99.1%

tested on: Candida albicans; assay: Growth inhibition of Candida albicans ATCC 90028 at 0.5 ug/ml incubated for 18 hrs at 35 degC by broth microdilution method relative to control; assay type: functional; conditions: ATCC 90028, 18 h, read-out: GI

SMILES	inhibition of growth at 0.5 µg/mL
COC(C(=O)OC(C)Cn1cnc2c1c(=O)n(C)c(=O)n2C)c1ccc2ccccc2c1 (centres undefined)	99.2%

tested on: Candida albicans; assay: Growth inhibition of Candida albicans ATCC 90028 at 0.25 ug/ml incubated for 4 hrs at 35 degC by broth microdilution method relative to control; assay type: functional; conditions: ATCC 90028, 4 h, read-out: GI

SMILES	inhibition of growth at 0.25 µg/mL
COC(C(=O)OC(C)Cn1cnc2c1c(=O)n(C)c(=O)n2C)c1ccc2ccccc2c1 (centres undefined)	99.1%

tested on: Candida albicans; assay: Growth inhibition of Candida albicans ATCC 90028 at 1 ug/ml incubated for 4 hrs at 35 degC by broth microdilution method relative to control; assay type: functional; conditions: ATCC 90028, 4 h, read-out: GI

SMILES	inhibition of growth at 1 µg/mL
COC(C(=O)OC(C)Cn1cnc2c1c(=O)n(C)c(=O)n2C)c1ccc2ccccc2c1 (centres undefined)	99%

tested on: CCRF-CEM; assay: Antiproliferative activity against human CCRF-CEM cells assessed as cell viability at 50 uM after 72 hrs by MTT assay; assay type: functional; conditions: read-out: Activity; outline: as §1

SMILES	viability at 50 µM
COC(C(=O)OC(C)Cn1cnc2c1c(=O)n(C)c(=O)n2C)c1ccc2ccccc2c1 (centres undefined)	28.2%

tested on: MCF7; assay: Antiproliferative activity against human MCF7 cells assessed as cell viability at 50 uM after 72 hrs by MTT assay; assay type: functional; conditions: MCF7, 72 h, read-out: Activity; outline: as §1

SMILES	viability at 50 µM
COC(C(=O)OC(C)Cn1cnc2c1c(=O)n(C)c(=O)n2C)c1ccc2ccccc2c1 (centres undefined)	86.3%

tested on: Candida albicans; assay: Growth inhibition of Candida albicans ATCC 90028 at 0.25 ug/ml incubated for 18 hrs at 35 degC by broth microdilution method relative to control; assay type: functional; conditions: ATCC 90028, 18 h, read-out: GI

SMILES	inhibition of growth at 0.25 µg/mL
COC(C(=O)OC(C)Cn1cnc2c1c(=O)n(C)c(=O)n2C)c1ccc2ccccc2c1 (centres undefined)	99%

tested on: Candida albicans; assay: Growth inhibition of Candida albicans ATCC 90028 at 16 ug/ml incubated for 18 hrs at 35 degC by broth microdilution method relative to control; assay type: functional; conditions: ATCC 90028, 18 h, read-out: GI

SMILES	inhibition of growth at 16 µg/mL
COC(C(=O)OC(C)Cn1cnc2c1c(=O)n(C)c(=O)n2C)c1ccc2ccccc2c1 (centres undefined)	99.2%

tested on: Candida albicans; assay: Growth inhibition of Candida albicans ATCC 90028 at 0.0313 ug/ml incubated for 4 hrs at 35 degC by broth microdilution method relative to control; assay type: functional; conditions: ATCC 90028, 4 h, read-out: GI

SMILES	inhibition of growth at 0.0313 µg/mL
COC(C(=O)OC(C)Cn1cnc2c1c(=O)n(C)c(=O)n2C)c1ccc2ccccc2c1 (centres undefined)	99.1%

tested on: Candida albicans; assay: Growth inhibition of Candida albicans ATCC 90028 at 0.0313 ug/ml incubated for 18 hrs at 35 degC by broth microdilution method relative to control; assay type: functional; conditions: ATCC 90028, 18 h, read-out: GI

SMILES	inhibition of growth at 0.0313 µg/mL
COC(C(=O)OC(C)Cn1cnc2c1c(=O)n(C)c(=O)n2C)c1ccc2ccccc2c1 (centres undefined)	99%
